Sampled rows, rich in hits. Any-hit rate of the full collection: about 3.7%.
Mdm2 MdmX PPI: inhibitors of human Mdm2/MdmX interaction. SaOS-2 split-luciferase Mdm2/MdmX complementation, luminescence. 330,000 tested, 3% active. O15151+Q00987. inhibition, % at 8 µM;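 active = inhibition of at least 50% at 8 µM in the primary screen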
Target sequence (O15151 whole entry, looked up): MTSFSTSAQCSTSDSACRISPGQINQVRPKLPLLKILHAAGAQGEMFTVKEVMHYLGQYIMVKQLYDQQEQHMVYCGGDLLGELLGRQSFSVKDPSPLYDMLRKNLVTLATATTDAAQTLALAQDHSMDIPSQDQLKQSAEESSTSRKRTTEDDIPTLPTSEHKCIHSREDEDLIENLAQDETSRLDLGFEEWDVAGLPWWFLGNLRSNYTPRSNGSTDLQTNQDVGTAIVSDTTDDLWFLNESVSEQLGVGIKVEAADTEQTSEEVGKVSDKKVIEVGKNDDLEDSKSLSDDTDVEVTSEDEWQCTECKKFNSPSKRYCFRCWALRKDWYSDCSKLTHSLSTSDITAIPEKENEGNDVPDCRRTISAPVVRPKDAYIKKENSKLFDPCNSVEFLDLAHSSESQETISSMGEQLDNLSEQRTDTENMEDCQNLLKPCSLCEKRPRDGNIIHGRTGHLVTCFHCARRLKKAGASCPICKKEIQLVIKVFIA
Target sequence (Q00987 whole entry, looked up): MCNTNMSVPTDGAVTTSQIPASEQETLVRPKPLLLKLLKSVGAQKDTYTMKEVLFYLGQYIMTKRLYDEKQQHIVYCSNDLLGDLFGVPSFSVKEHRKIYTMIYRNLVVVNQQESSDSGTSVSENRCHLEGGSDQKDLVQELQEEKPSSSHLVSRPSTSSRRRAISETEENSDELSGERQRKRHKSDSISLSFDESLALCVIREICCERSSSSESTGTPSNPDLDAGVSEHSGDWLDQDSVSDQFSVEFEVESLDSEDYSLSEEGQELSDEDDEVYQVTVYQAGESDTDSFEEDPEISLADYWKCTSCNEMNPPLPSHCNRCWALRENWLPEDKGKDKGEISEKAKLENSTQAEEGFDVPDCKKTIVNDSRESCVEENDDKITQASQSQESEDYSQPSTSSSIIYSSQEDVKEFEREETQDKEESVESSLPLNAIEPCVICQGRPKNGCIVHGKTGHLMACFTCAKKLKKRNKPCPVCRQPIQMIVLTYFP
UPR XBP1 act: activators of adaptive arm of unfolded protein response (XBP1). 330,000 tested, 0.33% active. CHO-XBP1 luciferase reporter, IRE1-XBP1 UPR activation, luminescence; percent of tunicamycin response, DMSO as zero. AID 463104. activation, % at 20 µM;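 active = versus positive control, 20 µM dose yields 30% or more activation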
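incubation = overnight seeding at 37 °C, 6 h compound treatment at 37 °C | assay system = CHO-XBP1 cells stably carrying IRE1-XBP1-driven luciferase reporter | input = 1000 cells per well | detection = luciferase luminescence | dosing = single point, 20 µM final compound, 1% DMSO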
Dynein cargo inh: dynein cargo transport inhibition; z-score, hits read low; 220,000 tested, 0.47% active; 3617.4 mouse cells, GR-EGFP nuclear translocation imaging; test concentration mostly 20 µM; stimulated with dexamethasone, 1 µM; active compounds read low;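 active = plate z-score of nuclear minus cytoplasmic receptor signal below a set negative limit, without overly bright fluorescence or cell loss, cut at about -3.5 in these data, passing the limit was not always enough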;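 also: z-score of nuclear minus cytoplasmic ring GR-EGFP intensity difference per well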
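Buffer or medium: tet-free, stripped-serum medium; reagent: dexamethasone at 1.0 µM final, 30 min; incubation: 48 h induction, 1 h compound, 30 min dex at 37 °C; measured by: formaldehyde fixation, Hoechst nuclear stain, 10x automated fluorescence imaging; read-out: nuclear-to-cytoplasmic GR-EGFP distribution per well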
MDM2 E3 inh: blocks human Mdm2 ubiquitin ligase activity. Q00987. cell-based MDM2 ubiquitination luciferase reporter, 2 h; 0 = plate control, 100 = twice control, blank-subtracted. signal enhancement, % at 5 µM. 210,000 tested, 0.11% active. AID 1230;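 active = signal enhancement of 30% or more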;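 also: luminescence tracks abundance of the self-degrading MDM2-luciferase fusion protein; higher signal means inhibition of MDM2 E3 ligase activity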
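Assay system: mammalian cells stably expressing self-ubiquitinating, self-degrading MDM2 E3–luciferase fusion. Quantity: 2000 cells in each well. Medium: DMEM culture medium. Compound dosing: single-point 5 µM. Timing: cell settling 4 h, compound treatment 2 h, both 37 °C. Technique: luciferase luminescence. Read-out basis: percent signal gain over controls, blank-subtracted. Benchmarks: plate controls and plate blanks.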
UPR CHOP act: apoptotic UPR (CHOP) activation; CHO-CHOP luciferase reporter, luminescence; percent of tunicamycin response over DMSO baseline; activation, % at 10 µM; 330,000 tested, 0.34% active;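 active = at 10 µM dose, activation of 40% or more, normalized to positive control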
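Evaluation: % reporter activation, DMSO baseline versus tunicamycin full activation; System: CHO-CHOP luciferase reporter cell line; Input: 500 cells/well; Incubation: 6 h compound treatment, 37 °C; Measured by: Steady-Glo luciferase luminescence; Dosing: one dose, 10 µM in 0.5% DMSO; Buffer or medium: F12 medium, 10% FBS; Benchmarks: positive tunicamycin 10 µg/mL, negative DMSO alone.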
Beta2AR agonist: agonists of human beta-2 adrenergic receptor inducing internalization; P07550; Am2.2-beta2AR cells, FAP receptor internalization, flow cytometry; response, % (concentration not given with the values); 340,000 tested, 0.43% active;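 active = response above a set limit, near 3 SD of response in nonfluorescent compounds, cut at about 42% in these data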
Beta2AR ag CP1: agonists of human beta-2 adrenergic receptor. 1,100 tested, 25% active. Am2.2-beta2AR cells, FAP surface receptor, flow cytometry; active compounds read low. shares compounds with Beta2AR agonist. AID 540358. percent response (surface receptor), % at 10 µM;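 active = surface receptor percent response at or below 58%, roughly 3 SD from nonfluorescent compounds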
B2AR FAP counter: fluorescence artifact in beta-2AR agonist FAP counterscreen; shares compounds with Beta2AR agonist; Am2.2 cells, FAP fluorogen flow cytometry; active compounds read low; calls only at 10 µM; 1,100 tested, under 10 active;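 active = percent response below a set limit in fluorescence channel 1 and below 50% in channel 8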
A number is an active result.

COc1ccc(CCNC(=O)Cc2cccc(C(F)(F)F)c2)cc1OC was read as Mdm2 MdmX PPI inactive, UPR XBP1 act inactive, UPR CHOP act inactive, Beta2AR agonist 83, Beta2AR ag CP1 inactive and B2AR FAP counter inactive.
`C=CCc1cc(Cl)ccc1OCCCNC(C)C` gave Mdm2 MdmX PPI inactive, UPR XBP1 act inactive, Dynein cargo inh inactive, MDM2 E3 inh inactive, UPR CHOP act inactive, Beta2AR agonist 62, Beta2AR ag CP1 inactive and B2AR FAP counter inactive.
`CCOc1ccc(NC(=O)Nc2ccc3c(c2)nnn3C)cc1` gave Mdm2 MdmX PPI inactive, UPR XBP1 act inactive, Dynein cargo inh inactive, MDM2 E3 inh inactive, UPR CHOP act inactive, Beta2AR agonist 60, Beta2AR ag CP1 inactive and B2AR FAP counter inactive.
COc1ccc(-n2c(SCC(N)=O)nnc2-c2ccc(NS(=O)(=O)c3ccc(C)cc3)cc2)cc1 was read as Mdm2 MdmX PPI inactive, UPR XBP1 act inactive, Dynein cargo inh inactive, MDM2 E3 inh inactive, UPR CHOP act inactive, Beta2AR agonist 55, Beta2AR ag CP1 inactive and B2AR FAP counter inactive.
Screening Cn1c(-c2ccccc2)cc2ccccc21 returned Mdm2 MdmX PPI inactive, UPR XBP1 act inactive, UPR CHOP act inactive and Beta2AR agonist inactive.
Screening Cc1cc(C)cc(C(=O)NC(CC(N)=O)c2ccc(N3CCN(c4ccccn4)CC3)c([N+](=O)[O-])c2)c1 (stereo unspecified) returned Mdm2 MdmX PPI inactive, UPR XBP1 act inactive, UPR CHOP act inactive, Beta2AR agonist 68, Beta2AR ag CP1 18 and B2AR FAP counter inactive.
COc1ccc2c(c1)c1ncn(CCN3CCCC3)c(=O)c1n2C was read as Mdm2 MdmX PPI inactive, UPR XBP1 act inactive, Dynein cargo inh inactive, MDM2 E3 inh inactive, UPR CHOP act inactive and Beta2AR agonist inactive.
O=C(CNC(=O)c1ccccc1F)OCCOc1cccc(Cl)c1 was read as Mdm2 MdmX PPI inactive, UPR XBP1 act inactive, UPR CHOP act inactive and Beta2AR agonist inactive.
CC(/C=C/c1ccccc1)=N\NC(N)=S was read as Mdm2 MdmX PPI inactive, UPR XBP1 act inactive, Dynein cargo inh inactive, MDM2 E3 inh inactive, UPR CHOP act inactive, Beta2AR agonist inactive, Beta2AR ag CP1 inactive and B2AR FAP counter inactive.
For Cc1cc(C(=O)COC(=O)CNS(=O)(=O)c2ccc3ccccc3c2)c(C)n1-c1ccccc1 the results were Mdm2 MdmX PPI inactive, UPR XBP1 act inactive, Dynein cargo inh inactive, MDM2 E3 inh inactive, UPR CHOP act inactive, Beta2AR agonist 47, Beta2AR ag CP1 inactive and B2AR FAP counter inactive.
Screening CCOC(=O)N/N=C/c1ccc(N(CC)CC)cc1O returned Mdm2 MdmX PPI inactive, UPR XBP1 act inactive, Dynein cargo inh inactive, MDM2 E3 inh inactive, UPR CHOP act inactive and Beta2AR agonist inactive.
For CC(NCC(=O)Nc1ccccc1C(=O)NC1CC1)c1ccc(F)cc1F (stereo unspecified) the results were Mdm2 MdmX PPI inactive, UPR XBP1 act inactive, UPR CHOP act inactive and Beta2AR agonist inactive.
Screening N#Cc1c(NC(=O)CSc2ncccn2)oc(-c2ccccc2)c1-c1ccccc1 returned Mdm2 MdmX PPI inactive, UPR XBP1 act inactive, Dynein cargo inh inactive, UPR CHOP act inactive, Beta2AR agonist 49, Beta2AR ag CP1 inactive and B2AR FAP counter inactive.
`COc1ccc(COC(=O)c2cccc(S(=O)(=O)N3CCN(C(C)=O)CC3)c2)cc1F` gave Mdm2 MdmX PPI inactive, UPR XBP1 act inactive, UPR CHOP act inactive and Beta2AR agonist inactive.
For CC(C)c1ccc(CNCCCSc2ncccn2)cc1 the results were Mdm2 MdmX PPI inactive, UPR XBP1 act inactive, UPR CHOP act inactive and Beta2AR agonist inactive.
Screening NC(=O)[C@@H]1CCCN1Cc1c(C(=O)N2CCc3ccccc3C2)nc2ccc(Cl)cn12 returned Mdm2 MdmX PPI inactive, UPR XBP1 act inactive, UPR CHOP act inactive and Beta2AR agonist inactive.
`CNCC[C@H](Oc1cccc2ccccc12)c1cccs1` gave Mdm2 MdmX PPI inactive, UPR XBP1 act inactive, UPR CHOP act inactive, Beta2AR agonist 50, Beta2AR ag CP1 inactive and B2AR FAP counter inactive.
Screening CN(C(=O)c1ccc(NC(=O)Cc2cccc(NC(=O)C3CCN(C(=O)C4CCC4)CC3)c2)cc1)C1CCCC1 returned Mdm2 MdmX PPI inactive, UPR XBP1 act inactive, UPR CHOP act inactive, Beta2AR agonist inactive, Beta2AR ag CP1 inactive and B2AR FAP counter inactive.
`CC(C)CCn1c(COc2ccccc2)nn(CCC#N)c1=S` gave Mdm2 MdmX PPI inactive, UPR XBP1 act inactive, UPR CHOP act inactive and Beta2AR agonist inactive.
CS(=O)(=O)c1ccc(Sc2nc3ccccc3[nH]2)c([N+](=O)[O-])c1 was read as Mdm2 MdmX PPI inactive, UPR XBP1 act inactive, Dynein cargo inh inactive, MDM2 E3 inh inactive, UPR CHOP act inactive and Beta2AR agonist inactive.
For Cn1c(=N)n(CC(=O)c2ccccc2)c2ccccc21 the results were Mdm2 MdmX PPI inactive, UPR XBP1 act inactive, Dynein cargo inh inactive, MDM2 E3 inh inactive, UPR CHOP act inactive and Beta2AR agonist inactive.
Cc1cc(C)c(-c2c(O)c3cccnc3n(C)c2=O)c(C)c1 was read as Mdm2 MdmX PPI inactive, UPR XBP1 act inactive, UPR CHOP act inactive and Beta2AR agonist inactive.
O=[N+]([O-])c1cccc(-c2nc(-c3ccccc3)c(-c3cccs3)[nH]2)c1 was read as Mdm2 MdmX PPI inactive, UPR XBP1 act inactive, Dynein cargo inh inactive, MDM2 E3 inh inactive, UPR CHOP act inactive, Beta2AR agonist 50, Beta2AR ag CP1 inactive and B2AR FAP counter inactive.
CN(c1ccccc1)c1ccc(/C=N/NC(=O)CC#N)cc1 was read as Mdm2 MdmX PPI inactive, UPR XBP1 act inactive, Dynein cargo inh inactive, MDM2 E3 inh inactive, UPR CHOP act inactive, Beta2AR agonist inactive, Beta2AR ag CP1 inactive and B2AR FAP counter inactive.
For CC(C)Oc1ccc(/C=N/NC(N)=S)cc1 the results were Mdm2 MdmX PPI inactive, UPR XBP1 act inactive, Dynein cargo inh inactive, MDM2 E3 inh inactive, UPR CHOP act inactive, Beta2AR agonist inactive, Beta2AR ag CP1 inactive and B2AR FAP counter inactive.

Screening data deposited in PubChem by several laboratories.
